Most compounds without a hit are left out; they make up all but 4.8% or so of the library.
SKKanGAS inh: S. pyogenes SKKanGAS growth inhibitors in kanamycin, primary screen, streptokinase expression inhibitor project, SKKanGAS strain, BacTiter-Glo luminescence | 6 h | inhibition, % at 7.5 µM | actives 1.3% (n = 300,000);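 active = mean replicate score, as percent of positive control median, at least 50; inconclusive = mean below 50 but one replicate at or above 50; inactive = mean and every replicate below 50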;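 note: strain carries kanamycin resistance gene driven by streptokinase promoter and grows in 40 µg/ml kanamycin; loss of luminescence reflects streptokinase promoter inhibition or plain growth inhibition; 0% = median of DMSO wells and 100% = positive control at its reference dose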
XBP1 UPR activ: activators of adaptive XBP1 UPR arm, primary screen, cell-based, CHO-XBP1 luciferase reporter, luminescence, uHTS. IRE1-XBP1 UPR activation; percent of tunicamycin response, DMSO as zero. activation, % at 20 µM. actives 0.33% (n = 330,000). AID 463104, 2010;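 active = versus positive control, 20 µM dose yields 30% or more activation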;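 note: 100% = tunicamycin at 10 µg/mL and 0% = DMSO only wells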
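Material: CHO-XBP1 cells stably carrying IRE1-XBP1-driven luciferase reporter | Medium: F12 with 10% serum | Compound dosing: 20 µM single concentration, DMSO 1% | Incubation: Overnight seeding at 37 °C, 6 h compound treatment at 37 °C | Detection: Steady-Glo luminescence read | Read-out basis: % activation of reporter signal versus tunicamycin and DMSO controls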
Beta cell apopt: inhibitors of cytokine-induced beta cell apoptosis, primary screen, luminescence | INS-1E cytokine-induced death, ATP luminescence, 48 h; percent of positive-control rescue, neutral wells zero | protection from apoptosis, % (no concentration beside the values) | actives 0.8% (n = 300,000) | AID 435005, 2010;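 active = Every replicate reaches about 75%, or at least half do and their mean reaches it too, limit read from the data; inconclusive = At least half of replicates reach the limit but their mean does not; inactive = Under half of replicates reach the limit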;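 note: 0% = cytokine-treated negative control wells and 100% = positive control rescue; higher means more ATP so stronger rescue from cytokine killing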
UPR CHOP act: activators of apoptotic CHOP UPR arm, primary screen, cell-based, CHO-CHOP luciferase reporter, luminescence, uHTS | UPR activation; percent of tunicamycin response over DMSO baseline | activation, % at 10 µM | actives 0.34% (n = 330,000) | AID 449763, 2010;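 active = at 10 µM dose, activation of 40% or more, normalized to positive control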;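 note: 100% = tunicamycin at 10 µg/mL and 0% = DMSO alone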
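Assay system: CHO cells with stable CHOP pathway luciferase reporter; Buffer or medium: F12 plus 10% serum; Times: 16-18 h cell attachment, then 6 h compound exposure, 37 °C; Signal: luciferase luminescence; Read-out basis: percent activation relative to tunicamycin control; Control set: tunicamycin high control, DMSO low control.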
Mdm2-MdmX inh: inhibitors of human Mdm2-MdmX association, primary screen, cell-based, luminescence, split luciferase, SaOS-2, uHTS; SaOS-2 split-luciferase Mdm2/MdmX complementation; inhibition, % at 8 µM; actives 3% (n = 330,000); AID 485346, 2010;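 active = inhibition of at least 50% at 8 µM in the primary screen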
Target sequence (O15151 whole entry, looked up): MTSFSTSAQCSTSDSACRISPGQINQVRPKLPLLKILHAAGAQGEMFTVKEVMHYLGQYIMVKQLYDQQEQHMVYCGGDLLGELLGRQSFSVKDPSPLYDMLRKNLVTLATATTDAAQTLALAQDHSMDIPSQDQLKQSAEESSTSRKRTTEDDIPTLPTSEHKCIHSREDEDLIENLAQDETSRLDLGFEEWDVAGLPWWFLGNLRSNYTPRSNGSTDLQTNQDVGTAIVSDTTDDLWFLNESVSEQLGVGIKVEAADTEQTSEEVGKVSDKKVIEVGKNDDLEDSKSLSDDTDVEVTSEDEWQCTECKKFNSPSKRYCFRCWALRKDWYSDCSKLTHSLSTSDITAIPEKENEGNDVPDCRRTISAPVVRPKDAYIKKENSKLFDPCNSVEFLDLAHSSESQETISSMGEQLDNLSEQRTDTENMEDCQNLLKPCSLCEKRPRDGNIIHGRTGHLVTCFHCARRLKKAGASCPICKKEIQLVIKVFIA
Target sequence (Q00987 whole entry, looked up): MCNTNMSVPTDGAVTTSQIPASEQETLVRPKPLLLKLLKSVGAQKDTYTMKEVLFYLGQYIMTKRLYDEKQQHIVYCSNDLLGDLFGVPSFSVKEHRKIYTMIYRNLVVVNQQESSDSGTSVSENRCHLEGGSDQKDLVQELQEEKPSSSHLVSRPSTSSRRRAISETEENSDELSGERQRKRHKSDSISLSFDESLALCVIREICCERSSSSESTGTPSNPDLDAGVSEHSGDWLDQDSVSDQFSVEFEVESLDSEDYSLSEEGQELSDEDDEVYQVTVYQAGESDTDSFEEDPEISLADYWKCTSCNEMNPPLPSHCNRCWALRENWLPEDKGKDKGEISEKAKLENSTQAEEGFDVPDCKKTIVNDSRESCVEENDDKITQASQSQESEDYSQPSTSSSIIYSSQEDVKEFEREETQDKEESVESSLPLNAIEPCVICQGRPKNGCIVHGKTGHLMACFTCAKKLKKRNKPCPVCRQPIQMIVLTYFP
CSC inhib: cancer stem cell viability inhibitors, primary screen, luminescence; cancer stem cell-like cells viability; inhibition, % at 7.5 µM; actives 1.1% (n = 300,000); in the data active = inhibition above about 75%; inconclusive = no clear call, values can overlap the other calls; tested in HMLE shEcad cells
Mdm2 MdmX conf: Mdm2-MdmX complex disruptors, retested hits, confirmation, luminescence, single concentration; shares compounds with Mdm2-MdmX inh; Mdm2-MdmX binding, luminescent assay; inhibition, % at 8 µM; actives 55% (n = 10,000); in the data active = inhibition above about 40%
Full FLuc ctr: full-length luciferase signal inhibition, confirmation, counter-screen for Mdm2/MdmX interaction inhibitor project, cell-based, single concentration, SaOS-2; shares compounds with Mdm2-MdmX inh; SaOS-2 full-length luciferase counterscreen, luminescence; inhibition, % at 8 µM; actives 77% (n = 6,200);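 active = mean inhibition at 8 µM reaching about 37%, which flags the compound as non-specific, limit read from the data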;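 note: p53-null SaOS-2 cells with luciferase driven by a doxycycline-inducible promoter; compound on cells about two nights before reading with doxycycline added after day one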
* = called active by the depositor; ? = inconclusive; / = no result shown.

SMILES | SKKanGAS inh | XBP1 UPR activ | Beta cell apopt | UPR CHOP act | Mdm2-MdmX inh | CSC inhib | Mdm2 MdmX conf | Full FLuc ctr
Cc1ccc(C)c(CN2C(=O)c3ccccc3S(=O)c3ccc(C(=O)N4CCN(c5ccccn5)CC4)cc32)c1 (stereo not drawn) | 15 | 1 | 8 | 0 | 99* | 52 | 89* | 54*
Cc1ccccc1C(=O)O/N=C/c1c(N2CCOCC2)n(C)c2ccccc12 | 6 | 7 | 63 | 14 | 53* | -4 | 37 | /
Cc1nn(-c2cc(N3CCCCC3)ccc2N)c(=O)c2ccccc12 | 2 | 1 | 3 | 2 | -4 | -13 | / | /
CC(=O)O[C@H]1C(=O)[C@@]2(C)[C@H]([C@H](OC(=O)c3ccccc3)[C@]3(O)C[C@H](OC(=O)[C@H](O)[C@@H](NC(=O)c4ccccc4)c4ccccc4)C(C)=C1C3(C)C)[C@]1(OC(C)=O)CO[C@@H]1C[C@@H]2O | / | -3 | -15 | 0 | 65* | 63 | 64* | 57*
CC(C)c1ccc(N(CC(=O)NC(C)(C)C)C(=O)CCC(=O)Nc2nccs2)cc1 | -5 | -2 | -8 | 0 | 9 | -16 | / | /
CCOc1ccc(-c2nnc(N3CCCCC3)c3ccccc23)cc1 | 1 | 1 | 10 | 1 | 62* | 23 | -2 | /
O=C1Nc2cc3c(cc2C1=O)sc1ccccc13 | -10 | 1 | -7 | 0 | 0 | -1 | / | /
CCCCNC(=O)c1cc2c(-c3ccc(Cl)cc3)nn(C)c2s1 | -1 | -1 | -4 | 1 | 1 | 4 | / | /
O=C(NNc1c2ccccc2nc2ccccc12)C(O)c1ccccc1 (stereo not drawn) | 11 | 2 | 7 | 0 | 78* | -8 | 82* | 34
C=CCNC(=O)c1ccc(Cn2c(=S)[nH]c3cc4c(cc3c2=O)OCO4)cc1 | -3 | 8 | 5 | 1 | 60* | 2 | 11 | /
O=S(=O)(Nc1nc2ccccc2s1)c1cc(F)ccc1F | 9 | -5 | 2 | 1 | 6 | 1 | / | /
CCc1ccc2[nH]c3nc(N/N=C/c4ccc(O)cc4O)nnc3c2c1 | 2 | -3 | 108* | 1 | 58* | 67 | 94* | 29
COc1cc(OC)c2c(-c3ccccc3)cc(=O)oc2c1C(CCN1CCCC(C)C1)c1ccc(N(C)C)cc1 (stereo not drawn) | 18 | 14 | 16 | 7 | 77* | 30 | 18 | /
Cc1ccc(S(=O)(=O)Nc2cc(-c3nn(C)c(=O)c4ccccc34)ccc2N2CCOCC2)cc1 | 13 | 18 | 7 | 0 | 86* | -4 | 77* | 30
c1ccc(C2=Nn3c(nnc3-c3n[nH]c4c3CCC4)SC2)cc1 | -3 | 2 | / | 1 | 71* | -9 | 51* | 89*
Cc1cccc(OCCCN2C(=O)C(=O)c3cc(C)ccc32)c1 | -11 | 13 | -2 | 1 | 59* | 18 | 69* | 65*
CCn1nc(C)c(CN2CCC(C(=O)Nc3cccc(-c4cccc(F)c4)c3)CC2)c1C | -14 | -2 | -1 | 0 | 53* | 24 | 18 | /
CN=C1S/C(=C\c2cc(C)n(-c3ccccc3F)c2C)C(=O)N1C | 35 | 0 | 23 | -5 | 56* | 16 | 39 | 100*
CCn1nc(C)c(CNC(=O)c2cc(COc3ccc(F)cc3Cl)on2)c1C | -6 | 0 | 32 | -2 | -17 | -5 | / | /
CCCn1nnc(NC(=O)/C=C/c2ccccc2)n1 | -7 | 3 | 1 | 1 | 1 | / | / | /

High-throughput results (PubChem BioAssay)
